Reference: ChEMBL document CHEMBL1129360, “Carbocyclic nucleosides as inhibitors of human tumor necrosis factor-alpha production: effects of the stereoisomers of (3-hydroxycyclopentyl)adenines” (J Med Chem, 1996)

Key:
Homo sapiens [1] = species on record: Homo sapiens; assay: In vitro inhibitory activity was measured against tumor necrosis factor-alpha production; format: functional
Procedure, shortened: (§1)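 Human peripheral blood mononuclear cells from normal volunteers were separated by density gradient. Adherent monocyte/macrophages were kept after 1 h and lifted with RPMI-1640/0.2% EDTA/5% FCS. Compounds in PBS (0.16, 0.8, 4.0, 20.0, 100 µM) were added to the cells 15 min before LPS. Cells were incubated 18 h at 37 °C, 5% CO2. Supernatant TNF-α, IL-1β and IL-6 were measured by specific ELISA, giving IC50.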

Mus musculus [2] = assay: Protective effects against lethal injections of D-galactosamine sensitized Lipopolysaccharide challenged (LD100) CF1 mice (100 mg/kg IP in PBS); format: functional
Procedure, shortened: (§2)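 Female CF1 mice were fasted overnight, then given compound at 100 mg/kg ip in PBS 1 h before an ip challenge of D-galactosamine (20 mg) plus S. enteritidis LPS (15-250 ng). The LPS LD100 was set for each shipment of mice, and the challenge was at LD100 or 3× LD100. Mice were refed after challenge and survival was scored at 8 h. PBS vehicle served as control.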

Mus musculus [3] = assay: D-galactosamine sensitized mice were given 3 times the LD100 dose of LPS (100 mg/kg IP in PBS); format: functional; procedure, shortened: as §2
Homo sapiens [4] = species on record: Homo sapiens; assay: in vitro inhibitory activity was measured against interleukin-6 (IL-6) production; format: functional, organism-based; procedure, shortened: as §1
Homo sapiens [5] = species on record: Homo sapiens; assay: in vitro inhibitory activity was measured against interleukin-1-beta (IL1-beta) production; format: functional; procedure, shortened: as §1

With `Nc1ncnc2c1ncn2[C@@H]1CC[C@H](O)C1` as the compound, how does the IC50 (Homo sapiens [1]) read?
The IC50 was 18 µM.

What about the Survival (Mus musculus [2]) of the same compound?
The Survival was 50%.

What about the Survival (Mus musculus [3]) of the same compound?
Its Survival is 0%.

What about the IC50 (Homo sapiens [4]) of the same compound?
Its IC50 is greater than 100 µM.

And the IC50 (Homo sapiens [5])?
The IC50 was greater than 100 µM.

For `CC(=O)CCCCn1c(=O)c2c(ncn2C)n(C)c1=O` [PENTOXIFYLLINE], which IC50 (Homo sapiens [1]) is on record?
The IC50 was 33 µM.

What about the Survival (Mus musculus [2]) of the same compound?
The Survival was 66%.

And the Survival (Mus musculus [3])?
Its Survival is 0%.

What about the IC50 (Homo sapiens [4]) of the same compound?
Its IC50 is greater than 100 µM.

And the IC50 (Homo sapiens [5])?
The IC50 was greater than 100 µM.

`Nc1ncnc2c1ncn2[C@@H]1O[C@H](CO)[C@@H](O)[C@H]1O` [ADENOSINE] was tested. Which IC50 (Homo sapiens [1]) did it give?
The IC50 was 6 µM.

What about the Survival (Mus musculus [2]) of the same compound?
The Survival was 0%.

And the Survival (Mus musculus [3])?
The Survival was 0%.

And the IC50 (Homo sapiens [4])?
The IC50 was greater than 100 µM.

What about the IC50 (Homo sapiens [5]) of the same compound?
Its IC50 is greater than 100 µM.

How did the IC50 (Homo sapiens [1]) turn out when `Nc1ncnc2c1ncn2[C@@H]1CC[C@@H](O)C1` was run?
The IC50 was 9 µM.

And the Survival (Mus musculus [2])?
Its Survival is 100%.

And the Survival (Mus musculus [3])?
The Survival was 100%.

What about the IC50 (Homo sapiens [4]) of the same compound?
Its IC50 is greater than 100 µM.

And the IC50 (Homo sapiens [5])?
Its IC50 is 76 µM.

What does the source list for `Nc1ncnc2c1ncn2[C@H]1CC[C@H](O)C1`?
IC50 (Homo sapiens [1]): 16 µM; Survival (Mus musculus [2]): 63%; Survival (Mus musculus [3]): 0%; IC50 (Homo sapiens [4]): > 100 µM; IC50 (Homo sapiens [5]): > 100 µM

`Nc1ncnc2c1ncn2[C@H]1CC[C@@H](O)C1` was tested. Which IC50 (Homo sapiens [1]) did it give?
Its IC50 is 40 µM.

What about the Survival (Mus musculus [2]) of the same compound?
Its Survival is 88%.

And the Survival (Mus musculus [3])?
Its Survival is 0%.

What about the IC50 (Homo sapiens [4]) of the same compound?
Its IC50 is greater than 100 µM.

What about the IC50 (Homo sapiens [5]) of the same compound?
Its IC50 is greater than 100 µM.
